Measured values reported in ChEMBL document CHEMBL3272325, “Structure-activity relationships of dimeric Catharanthus alkaloids. 1. Deacetylvinblastine amide (vindesine) sulfate” (J Med Chem, 1978).

What was measured:
B16 [1] = assay: Antitumor activity against mouse B16 cells allografted in C57Bl/6 mouse assessed as increase in life span at 0.3 mg/kg/day, ip administered on day 1, 5 and 9 measured for 61 days relative to control; type: functional; details: route intraperitoneal
In short: (§1)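 C57BL/6 mice implanted ip with 0.5 mL of B16 melanoma brei. Alkaloid sulfate salts given ip on days 1, 5, 9 or on days 5, 9, 13. Percent increase in life span measured against controls; experiment ended at 61 days.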

B16 [2] = assay: Antitumor activity against mouse B16 cells allografted in C57Bl/6 mouse assessed as increase in life span at 0.15 mg/kg/day, ip administered on day 5, 9 and 13 measured for 61 days relative to control; type: functional; details: route intraperitoneal; in short: as §1
[3] = Acute toxicity in ip dosed mouse; type: organism-based; details: in vivo
B16 [4] = assay: Antitumor activity against mouse B16 cells allografted in C57Bl/6 mouse assessed as mean survival time at 0.15 mg/kg/day, ip administered on day 5, […] (reference value: 21.5 days); type: functional; details: route intraperitoneal
B16 [5] = assay: Antitumor activity against mouse B16 cells allografted in C57Bl/6 mouse assessed as increase in life span at 0.15 mg/kg/day, ip administered on day 1, 5 and 9 measured for 61 days relative to control; type: functional; details: route intraperitoneal; in short: as §1
[6] = Antitumor activity against mouse Gardner lymphosarcoma cell allografted in mouse at 0.3 to 0.4 mg/kg/day, ip; type: functional; details: route intraperitoneal
In short: (§2)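 Ridgeway osteogenic sarcoma and Gardner lymphosarcoma in mice, with sulfate salts given ip daily on days 1-9. Tumor growth inhibition versus controls scored in bands: +++ = 75-100%, ++ = 50-75%, ± = under 25%.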

P388 [7] = assay: Antitumor activity against mouse P388 cells allografted in mouse assessed as increase in life span at 1.8 mg/kg/day, ip after 1 day; type: functional; details: 24 h, route intraperitoneal
In short: (§3)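 P388 ascites implanted ip in mice, 10 animals per group. Sulfate salts given ip either daily on days 1-9 or as a single dose on day 1. Median life span was calculated using all deaths and survivors. Percent increase in life span was taken over untreated controls. The highest nontoxic dose was noted.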

B16 [8] = assay: Antitumor activity against mouse B16 cells allografted in C57Bl/6 mouse assessed as mean survival time at 0.3 mg/kg/day, ip administered on day 1, 5 and 9 (reference value: 24.6 days); type: functional; details: route intraperitoneal
P388 [9] = assay: Antitumor activity against mouse P388 cells allografted in mouse assessed as increase in life span at 0.6 mg/kg/day, ip administered from day 1 to day 9 relative to untreated control; type: functional; details: route intraperitoneal; in short: as §3
[10] = Toxicity in ip dosed mouse allografted with mouse p388 cells after 1 day; type: organism-based; details: in vivo, read-out: MNTD; in short: as §3
B16 [11] = assay: Antitumor activity against mouse B16 cells allografted in C57Bl/6 mouse assessed as mean survival time at 0.15 mg/kg/day, ip administered on day 1, 5 and 9 (reference value: 24.6 days); type: functional; details: route intraperitoneal
B16 [12] = assay: Antitumor activity against mouse B16 cells allografted in C57Bl/6 mouse assessed as mean survival time at 0.9 mg/kg/day, ip administered on day 1, 5 and 9 (reference value: 24.6 days); type: functional; details: route intraperitoneal
P388 [13] = assay: Antitumor activity against mouse P388 cells allografted in mouse assessed as increase in life span at 9 mg/kg/day, ip after 1 day; type: functional; details: 24 h, route intraperitoneal; in short: as §3
B16 [14] = assay: Antitumor activity against mouse B16 cells allografted in C57Bl/6 mouse assessed as increase in life span at 0.6 mg/kg/day, ip administered on day 5, 9 and 13 measured for 61 days relative to control; type: functional; details: route intraperitoneal; in short: as §1
B16 [15] = assay: Antitumor activity against mouse B16 cells allografted in C57Bl/6 mouse assessed as mean survival time at 1.2 mg/kg/day, ip administered on day 5, […] (reference value: 21.5 days); type: functional; details: route intraperitoneal
B16 [16] = assay: Antitumor activity against mouse B16 cells allografted in C57Bl/6 mouse assessed as increase in life span at 0.6 mg/kg/day, ip administered on day 1, 5 and 9 measured for 61 days relative to control; type: functional; details: route intraperitoneal; in short: as §1
B16 [17] = assay: Antitumor activity against mouse B16 cells allografted in C57Bl/6 mouse assessed as mean survival time at 0.6 mg/kg/day, ip administered on day 1, 5 and 9 (reference value: 24.6 days); type: functional; details: route intraperitoneal
B16 [18] = assay: Antitumor activity against mouse B16 cells allografted in C57Bl/6 mouse assessed as increase in life span at 0.9 mg/kg/day, ip administered on day 1, 5 and 9 measured for 61 days relative to control; type: functional; details: route intraperitoneal; in short: as §1
B16 [19] = assay: Antitumor activity against mouse B16 cells allografted in C57Bl/6 mouse assessed as increase in life span at 1.2 mg/kg/day, ip administered on day 5, 9 and 13 measured for 61 days relative to control; type: functional; details: route intraperitoneal
[20] = Antitumor activity against mouse P1534(J) cells allografted in mouse assessed as tumor growth inhibition at 0.2 mg/kg/day, ip administered from day 1 to day 9 relative to unreated control; type: functional; details: P1534J, route intraperitoneal, read-out: TGI
In short: (§4)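 P1534(J) leukemia implanted subcutaneously in mice. Sulfate salts given ip daily on days 1-9. Read-out was percent inhibition of tumor growth relative to untreated controls. The highest nontoxic dose was recorded.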

[21] = Toxicity in ip dosed mouse allografted with mouse p388 cells administered from day 1 to day 9; type: organism-based; details: in vivo, read-out: MNTD; in short: as §3
P388 [22] = assay: Antitumor activity against mouse P388 cells allografted in mouse assessed as increase in life span at 0.18 mg/kg/day, ip administered from day 1 to day 9 relative to untreated control; type: functional; details: route intraperitoneal; in short: as §3
P388 [23] = assay: Antitumor activity against mouse P388 cells allografted in mouse assessed as increase in life span at 0.4 mg/kg/day, ip administered from day 1 to day 9 relative to untreated control; type: functional; details: route intraperitoneal; in short: as §3
[24] = Antitumor activity against mouse Ridgeway osteogenic sarcoma cells allografted in mouse at 0.3 to 0.4 mg/kg/day, ip; type: functional; details: route intraperitoneal; in short: as §2
P388 [25] = assay: Antitumor activity against mouse P388 cells allografted in mouse assessed as increase in life span at 0.27 mg/kg/day, ip administered from day 1 to day 9 relative to untreated control; type: functional; details: route intraperitoneal; in short: as §3
B16 [26] = assay: Antitumor activity against mouse B16 cells allografted in C57Bl/6 mouse assessed as mean survival time at 1.2 mg/kg/day, ip administered on day 1, 5 and 9 (reference value: 24.6 days); type: functional; details: route intraperitoneal
P388 [27] = assay: Antitumor activity against mouse P388 cells allografted in mouse assessed as increase in life span at 4 mg/kg/day, ip after 1 day; type: functional; details: 24 h, route intraperitoneal; in short: as §3
[28] = Toxicity in ip dosed mouse allografted with mouse P1534(J) cells administered from day 1 to day 9; type: organism-based; details: in vivo, read-out: MNTD; in short: as §4
[29] = Antitumor activity against mouse P1534(J) cells allografted in mouse assessed as tumor growth inhibition at 0.1 mg/kg/day, ip administered from day 1 to day 9 relative to unreated control; type: functional; details: P1534J, route intraperitoneal, read-out: TGI; in short: as §4
B16 [30] = assay: Antitumor activity against mouse B16 cells allografted in C57Bl/6 mouse assessed as mean survival time at 0.3 mg/kg/day, ip administered on day 5, […] (reference value: 21.5 days); type: functional; details: route intraperitoneal
B16 [31] = assay: Antitumor activity against mouse B16 cells allografted in C57Bl/6 mouse assessed as increase in life span at 0.3 mg/kg/day, ip administered on day 5, 9 and 13 measured for 61 days relative to control; type: functional; details: route intraperitoneal; in short: as §1
P388 [32] = assay: Antitumor activity against mouse P388 cells allografted in mouse assessed as increase in life span at 6 mg/kg/day, ip after 1 day; type: functional; details: 24 h, route intraperitoneal; in short: as §3
B16 [33] = assay: Antitumor activity against mouse B16 cells allografted in C57Bl/6 mouse assessed as mean survival time at 0.9 mg/kg/day, ip administered on day 5, 9 and 13 (reference value: 21.5 days); details: route intraperitoneal
B16 [34] = assay: Antitumor activity against mouse B16 cells allografted in C57Bl/6 mouse assessed as increase in life span at 0.9 mg/kg/day, ip administered on day 5, 9 and 13 measured for 61 days relative to control; type: functional; details: route intraperitoneal; in short: as §1
B16 [35] = assay: Antitumor activity against mouse B16 cells allografted in C57Bl/6 mouse assessed as mean survival time at 0.6 mg/kg/day, ip administered on day 5, […] (reference value: 21.5 days); type: functional; details: route intraperitoneal
B16 [36] = assay: Antitumor activity against mouse B16 cells allografted in C57Bl/6 mouse assessed as increase in life span at 1.2 mg/kg/day, ip administered on day 1, 5 and 9 measured for 61 days relative to control; type: functional; details: route intraperitoneal
P388 [37] = assay: Antitumor activity against mouse P388 cells allografted in mouse assessed as increase in life span at 1.7 mg/kg/day, ip after 1 day; type: functional; details: 24 h, route intraperitoneal; in short: as §3
Blood = assay: Biodistribution in po dosed rat blood using [3H]-labeled drug relative to Iv dosing; type: ADME, organism-based; details: in vivo
[38] = Antitumor activity against mouse Ridgeway osteogenic sarcoma cells allografted in mouse at 0.5 to 0.8 mg/kg/day, ip; type: functional; details: route intraperitoneal
In short: (§5)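 Sulfate salts given ip on days 1-9 against ROS and GLS in mice; tumor growth scored as percent inhibition versus controls (+++ = 75-100%, ++ = 50-75%, ± = under 25%).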

[39] = Antitumor activity against mouse Gardner lymphosarcoma cell allografted in mouse at 0.5 to 0.8 mg/kg/day, ip; type: functional; details: route intraperitoneal; in short: as §5
[40] = Antitumor activity against mouse Ridgeway osteogenic sarcoma cells allografted in mouse at 0.5 to 0.7 mg/kg/day, ip; type: functional; details: route intraperitoneal; in short: as §5
[41] = Antitumor activity against mouse Gardner lymphosarcoma cell allografted in mouse at 0.5 to 0.7 mg/kg/day, ip; type: functional; details: route intraperitoneal; in short: as §5

CC[C@]1(O)C[C@H]2CN(CCc3c([nH]c4ccccc34)[C@@](C(=O)OC)(c3cc4c(cc3OC)N(C)[C@H]3[C@@](O)(C(=O)OC)[C@H](O)[C@]5(CC)C=CCN6CC[C@]43[C@@H]65)C2)C1.O=S(=O)(O)O
ILS at 0.3 mg/kg/day (B16 [1]): 100% | ILS at 0.15 mg/kg/day (B16 [2]): 57% | LD50 [3]: 5.8 mg/kg | MST (B16 [4]): 33.7 days | ILS at 0.15 mg/kg/day (B16 [5]): 71% | TGI [6]: 50% | ILS at 1.8 mg/kg/day (P388 [7]): 159% | MST (B16 [8]): 49.3 days | ILS at 0.6 mg/kg/day (P388 [9]): > 263% | MTD at 24 h [10]: 9 mg/kg/day | MST (B16 [11]): 42.1 days | MST (B16 [12]): 45.3 days | ILS at 9 mg/kg/day (P388 [13]): > 263% | ILS at 0.6 mg/kg/day (B16 [14]): 91% | MST (B16 [15]): 45.2 days | ILS at 0.6 mg/kg/day (B16 [16]): 109% | MST (B16 [17]): 51.5 days | ILS at 0.9 mg/kg/day (B16 [18]): 84% | ILS at 1.2 mg/kg/day (B16 [19]): 110% | inhibition in vivo at 0.2 mg/kg/day [20]: 96% | MTD [21]: 0.6 mg/kg/day | ILS at 0.18 mg/kg/day (P388 [22]): 136% | ILS at 0.4 mg/kg/day (P388 [23]): > 263% | TGI [24]: 50% | ILS at 0.27 mg/kg/day (P388 [25]): 181% | MST (B16 [26]): 41.5 days | ILS at 4 mg/kg/day (P388 [27]): 218% | MTD [28]: 0.2 mg/kg/day | inhibition in vivo at 0.1 mg/kg/day [29]: 41% | MST (B16 [30]): 41.1 days | ILS at 0.3 mg/kg/day (B16 [31]): 91% | ILS at 6 mg/kg/day (P388 [32]): 200% | MST (B16 [33]): 48.7 days | ILS at 0.9 mg/kg/day (B16 [34]): 126% | MST (B16 [35]): 41.1 days | ILS at 1.2 mg/kg/day (B16 [36]): 69% | ILS at 1.7 mg/kg/day (P388 [37]): 154%

CC[C@]1(O)C[C@@H]2CN(CCc3c([nH]c4ccccc34)[C@@](C(=O)OC)(c3cc4c(cc3OC)N(C)[C@H]3[C@@](O)(C(N)=O)[C@H](O)[C@]5(CC)C=CCN6CC[C@]43[C@@H]65)C2)C1 [VINDESINE]
Drug uptake (Blood): 1%

CC[C@]1(O)C[C@@H]2C[C@](C(=O)OC)(c3cc4c(cc3OC)N(C)[C@H]3[C@@](O)(C(N)=O)[C@H](O)[C@]5(CC)C=CCN6CC[C@]43[C@@H]65)c3[nH]c4ccccc4c3CC[N+]([O-])(C2)C1
LD50 [3]: > 10 mg/kg | TGI [38]: 25% | TGI [39]: 25%

CC[C@]1(O)C[C@H]2CN(CCc3c([nH]c4ccccc34)[C@@](C(=O)OC)(c3cc4c(cc3OC)N(C)[C@H]3[C@@](O)(C(N)=O)[C@H](O)[C@]5(CC)CCCN6CC[C@]43[C@@H]65)C2)C1.O=S(=O)(O)O
TGI [40]: 50% | TGI [41]: 50%
